Assay results: ChEMBL document CHEMBL1649258, “Combined inactivation of lon and ycgE decreases multidrug susceptibility by reducing the amount of OmpF porin in Escherichia coli” (2009)
Values after ≈ are worked out from the molar mass of the structure shown.

Assays:
Type in all cases: functional
[1] = tested on: Escherichia coli; assay: Antibacterial activity against wild-type Escherichia coli AG100 harboring IS186 insertion in lon3 gene and Tn5 insertion in ycgE gene at 37 degC by Etest method
[2] = tested on: Escherichia coli; assay: Antibacterial activity against wild-type Escherichia coli AG100 at 37 degC by Etest method
[3] = tested on: Escherichia coli; assay: Antibacterial activity against wild-type Escherichia coli AG100 harboring IS186 insertion in lon3 gene at 26 degC by Etest method
[4] = tested on: Escherichia coli; assay: Antibacterial activity against wild-type Escherichia coli AG100 harboring Tn5 insertion in ycgE gene at 37 degC by Etest method
[5] = tested on: Escherichia coli; assay: Antibacterial activity against ompF-deficient Escherichia coli AG100 at 37 degC by Etest method
[6] = tested on: Escherichia coli; assay: Antibacterial activity against wild-type Escherichia coli AG100 harboring Tn5 insertion in ycgE gene at 26 degC by Etest method
[7] = tested on: Escherichia coli; assay: Antibacterial activity against wild-type Escherichia coli AG100 harboring marR mutant gene at 26 degC by Etest method
[8] = tested on: Escherichia coli; assay: Antibacterial activity against ompF-deficient Escherichia coli AG100 harboring IS186 insertion in lon3 gene and Tn5 insertion in ycgE gene at 37 degC by Etest method
[9] = tested on: Escherichia coli; assay: Antibacterial activity against wild-type Escherichia coli AG100 harboring IS186 insertion in lon3 gene and Tn5 insertion in ycgE gene at 26 degC by Etest method
[10] = tested on: Escherichia coli; assay: Antibacterial activity against ompF-deficient Escherichia coli AG100 harboring IS186 insertion in lon3 gene and Tn5 insertion in ycgE gene at 26 degC by Etest method
[11] = tested on: Escherichia coli; assay: Antibacterial activity against wild-type Escherichia coli AG100 harboring marR mutant gene at 37 degC by Etest method
[12] = tested on: Escherichia coli; assay: Antibacterial activity against ompF-deficient Escherichia coli AG100 at 26 degC by Etest method
[13] = tested on: Escherichia coli; assay: Antibacterial activity against wild-type Escherichia coli AG100 harboring IS186 insertion in lon3 gene, Tn5 insertion in ycgE gene and plasmid pMPM carrying ompF gene at 26 degC by Etest method
[14] = tested on: Escherichia coli; assay: Antibacterial activity against wild-type Escherichia coli AG100 harboring IS186 insertion in lon3 gene, Tn5 insertion in ycgE gene and plasmid pMPM at 26 degC by Etest method
[15] = tested on: Escherichia coli; assay: Antibacterial activity against wild-type Escherichia coli AG100 at 26 degC by Etest method
[16] = tested on: Escherichia coli; assay: Antibacterial activity against wild-type Escherichia coli AG100 harboring IS186 insertion in lon3 gene at 37 degC by Etest method
[17] = tested on: Escherichia coli; assay: Antibacterial activity against wild-type Escherichia coli AG100 harboring IS186 insertion in lon3 gene, Tn5 insertion in ycgE gene, plasmid pET21b carrying ompF gene and pACT7SP at 26 degC by Etest method
Outline: (§1)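 MIC by Etest on LB agar at 26°C for the lon ycgE strain with pACT7Sp plus pET21b or pET21b-ompF; plates contained 100 μg/ml ampicillin, 50 μg/ml spectinomycin and 0.1 mM IPTG to induce OmpF; averages of at least four measurements.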

[18] = tested on: Escherichia coli; assay: Antibacterial activity against wild-type Escherichia coli AG100 harboring IS186 insertion in lon3 gene, Tn5 insertion in ycgE gene, plasmid pET21b and pACT7SP at 26 degC by Etest method; outline: as §1

| Structure (SMILES) | MIC [1] [µg/mL] | MIC [2] [µg/mL] | MIC [3] [µg/mL] | MIC [4] [µg/mL] | MIC [5] [µg/mL] | MIC [6] [µg/mL] | MIC [7] [µg/mL] | MIC [8] [µg/mL] | MIC [9] [µg/mL] | MIC [10] [µg/mL] | MIC [11] [µg/mL] | MIC [12] [µg/mL] | MIC [13] [µg/mL] | MIC [14] [µg/mL] | MIC [15] [µg/mL] | MIC [16] [µg/mL] | MIC [17] [µg/mL] | MIC [18] [µg/mL] |
| --- | --- | --- | --- | --- | --- | --- | --- | --- | --- | --- | --- | --- | --- | --- | --- | --- | --- | --- |
| CC1(C)S[C@@H]2[C@H](NC(=O)[C@H](N)c3ccccc3)C(=O)N2[C@H]1C(=O)O [AMPICILLIN] | 1.7 (≈ 4.87 µM) | 1 (≈ 2.86 µM) | 0.83 (≈ 2.38 µM) | 1 (≈ 2.86 µM) | 1.83 (≈ 5.24 µM) | 0.75 (≈ 2.15 µM) | 4 (≈ 11.4 µM) | 2.2 (≈ 6.3 µM) | 1.8 (≈ 5.15 µM) | 2.3 (≈ 6.58 µM) | 3 (≈ 8.59 µM) | 1.5 (≈ 4.29 µM) | 1.5 (≈ 4.29 µM) | 2.3 (≈ 6.58 µM) | 0.75 (≈ 2.15 µM) | 1 (≈ 2.86 µM) | – | – |
| CO[C@@]1(NC(=O)Cc2cccs2)C(=O)N2C(C(=O)O)=C(COC(N)=O)CS[C@@H]21 [CEFOXITIN] | 4 (≈ 9.36 µM) | 1.5 (≈ 3.51 µM) | 0.92 (≈ 2.15 µM) | 1.7 (≈ 3.98 µM) | 3 (≈ 7.02 µM) | 0.92 (≈ 2.15 µM) | 7.3 (≈ 17.1 µM) | 3 (≈ 7.02 µM) | 4 (≈ 9.36 µM) | 4.7 (≈ 11 µM) | 6 (≈ 14 µM) | 3 (≈ 7.02 µM) | 1 (≈ 2.34 µM) | 6 (≈ 14 µM) | 0.75 (≈ 1.75 µM) | 1.7 (≈ 3.98 µM) | – | – |
| CC(=O)OCC1=C(C(=O)O)N2C(=O)[C@@H](NC(=O)Cc3cccs3)[C@H]2SC1 [CEPHALOTHIN] | 4.7 (≈ 11.9 µM) | 2 (≈ 5.04 µM) | 1.2 (≈ 3.03 µM) | 2.3 (≈ 5.8 µM) | 4.7 (≈ 11.9 µM) | 1.3 (≈ 3.28 µM) | 10.7 (≈ 27 µM) | 4.7 (≈ 11.9 µM) | 6 (≈ 15.1 µM) | 6.7 (≈ 16.9 µM) | 9.3 (≈ 23.5 µM) | 4.7 (≈ 11.9 µM) | 2 (≈ 5.04 µM) | 5.3 (≈ 13.4 µM) | 1 (≈ 2.52 µM) | 2 (≈ 5.04 µM) | – | – |
| O=C(N[C@H](CO)[C@H](O)c1ccc([N+](=O)[O-])cc1)C(Cl)Cl [CHLORAMPHENICOL] | 9.3 (≈ 28.8 µM) | 4 (≈ 12.4 µM) | 4 (≈ 12.4 µM) | 4 (≈ 12.4 µM) | 6.7 (≈ 20.7 µM) | 4 (≈ 12.4 µM) | 24 (≈ 74.3 µM) | 10.7 (≈ 33.1 µM) | 12 (≈ 37.1 µM) | 13.3 (≈ 41.2 µM) | 21 (≈ 65 µM) | 6 (≈ 18.6 µM) | – | – | 4 (≈ 12.4 µM) | 4 (≈ 12.4 µM) | – | – |
| C[C@H]1c2cccc(O)c2C(=O)C2=C(O)[C@]3(O)C(=O)C(C(N)=O)=C(O)[C@@H](N(C)C)[C@@H]3[C@@H](O)[C@@H]21.O [DOXYCYCLINE] | 2 | 1 | 0.75 | 1.17 | 2 | 0.83 | 3.7 | 2 | 2 | 2 | 3.3 | 2 | – | – | 0.5 | 1.17 | 0.75 | 2 |
| CCn1cc(C(=O)O)c(=O)c2ccc(C)nc21 [NALIDIXIC ACID] | 4 (≈ 17.2 µM) | 4 (≈ 17.2 µM) | 3.7 (≈ 15.9 µM) | 4 (≈ 17.2 µM) | 4 (≈ 17.2 µM) | 3.7 (≈ 15.9 µM) | 6.7 (≈ 28.8 µM) | 4 (≈ 17.2 µM) | 3.3 (≈ 14.2 µM) | 3.3 (≈ 14.2 µM) | 10.7 (≈ 46.1 µM) | 3.3 (≈ 14.2 µM) | 3 (≈ 12.9 µM) | 3 (≈ 12.9 µM) | 4 (≈ 17.2 µM) | 4 (≈ 17.2 µM) | 3 (≈ 12.9 µM) | 3 (≈ 12.9 µM) |
| CN(C)[C@@H]1C(O)=C(C(N)=O)C(=O)[C@@]2(O)C(O)=C3C(=O)c4c(O)cccc4[C@@](C)(O)[C@H]3C[C@@H]12 [TETRACYCLINE] | 2 (≈ 4.5 µM) | 1 (≈ 2.25 µM) | 0.5 (≈ 1.13 µM) | 1 (≈ 2.25 µM) | 1.83 (≈ 4.12 µM) | 0.5 (≈ 1.13 µM) | 6 (≈ 13.5 µM) | 2 (≈ 4.5 µM) | 2 (≈ 4.5 µM) | 2 (≈ 4.5 µM) | 4 (≈ 9 µM) | 2 (≈ 4.5 µM) | – | – | 0.5 (≈ 1.13 µM) | 1 (≈ 2.25 µM) | – | – |
